Source: PubChem
TRPC4 inh: TRPC4 (mouse) channel inhibition; HEK293 TRPC4beta/mu-opioid, DAMGO-evoked Fluo4 calcium flux; hits give low values; AID 2247; actives 0.39% (n = 300,000); B-score at 10 µM; Q9QUQ5;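 active = B-score over 3 SD under the library average, no early fluorescence shift, positive overall ratio signal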
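Assay system: HEK293 cells with stable TRPC4beta plus mu-opioid receptor expression. Dosing: single dose. Measured by: Fluo4 Ca2+ flux fluorescence. Also added: DAMGO in two steps, submaximal then maximal. Read-out: B score from integrated Fluo4 fluorescence ratio.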
Kir21 block: inhibitors of mouse Kir2.1 inward-rectifier potassium channel; P35561; HEK293-Kir2.1, FluxOR thallium flux fluorescence; hits give low values; B-score at 10 µM; actives 0.85% (n = 310,000); AID 1672;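 active = fluorescence ratio B-score at or below minus 3 SD of library scores, with starting-brightness B-score within 2 SD, cut at about -4.2 in these data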;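 also: channel flux triggered by added potassium and thallium sulfate stimulus; B-score of peak minus minimum fluorescence over baseline after thallium stimulus; more negative B-score means stronger Kir2.1 block with less thallium influx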
Target sequence (P35561 whole entry, looked up): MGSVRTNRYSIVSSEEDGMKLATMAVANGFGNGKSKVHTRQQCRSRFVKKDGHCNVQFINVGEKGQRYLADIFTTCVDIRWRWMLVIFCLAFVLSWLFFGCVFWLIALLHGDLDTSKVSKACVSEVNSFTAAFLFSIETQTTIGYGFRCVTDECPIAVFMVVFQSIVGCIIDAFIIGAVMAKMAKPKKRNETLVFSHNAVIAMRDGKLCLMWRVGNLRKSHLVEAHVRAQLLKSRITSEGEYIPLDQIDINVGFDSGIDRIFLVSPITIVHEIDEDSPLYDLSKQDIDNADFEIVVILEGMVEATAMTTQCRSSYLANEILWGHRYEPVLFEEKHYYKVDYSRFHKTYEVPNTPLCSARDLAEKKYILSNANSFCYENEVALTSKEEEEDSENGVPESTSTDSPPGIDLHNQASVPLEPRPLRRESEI
TRPC4 agonist: TRPC4 (mouse) channel activation; Q9QUQ5; HEK293 TRPC4beta/mu-opioid, Fluo4 calcium fluorescence; hits give high values; B-score at 10 µM; actives 0.49% (n = 310,000); AID 2237;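 active = B-score above 5 SD of library B-scores, and initial fluorescence ratio not above library mean plus 5 SD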;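 also: positive B-score marks a calcium rise read as TRPC4 activation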
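System – HEK293 cells stably co-expressing mouse TRPC4beta and mu-opioid receptor · Signal – Fluo4 calcium-sensitive dye fluorescence, kinetic, 1 Hz baseline · Benchmarks – buffer (low) and maximal DAMGO (high) · Read-out – B score of integrated fluorescence ratio per well · Incubation – dye loading 45 min room temperature, 110 s kinetic read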
TRPC4 PAM: allosteric potentiators of mouse TRPC4 channel; HEK293 TRPC4beta/mu-opioid, DAMGO EC20, Fluo-4 Ca2+ flux; hits give high values; actives 0.42% (n = 310,000); B-score at 10 µM;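 active = B-score of calcium response area above 5 SD of library B-scores, with initial fluorescence ratio within 5 SD of library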
TRPC6 inh: mouse TRPC6 channel inhibition; Q61143; HEK293-TRPC6, membrane potential dye, ACh-evoked depolarization; hits give low values; B-score at 10 µM; actives 1.1% (n = 310,000);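 active = B-score under library mean minus 3 SD, initial fluorescence not abnormally high, positive integrated signal ratio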;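 also: B-score derived from integrated fluorescence ratio over the kinetic read; more negative B-score means stronger inhibition of depolarization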
TRPC6 activator: mouse TRPC6 channel activation. Q61143. HEK293-TRPC6 membrane potential dye fluorescence; hits give high values. B-score at 10 µM. actives 0.13% (n = 310,000);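 active = B-score of the integrated fluorescence ratio above library mean plus 3 SD, and starting fluorescence ratio within library mean plus 5 SD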;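 also: higher score means more depolarization so channel activation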
TRPC4 spec 2: second check of whether TRPC6 inhibitors also affect mouse TRPC4 | actives 42% (n = 920) | shares compounds with TRPC6 inh | HEK293 TRPC4/MOR, membrane potential dye fluorescence; channel activated by saturating DAMGO dose | AID 2776 | inhibition, % at 10 µM;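 active = compounds whose fluorescence signal differed from control wells by over 3 SD, either direction, in both duplicate plates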
TRPC4 spec: tests whether TRPC6 inhibitors also affect mouse TRPC4 | shares compounds with TRPC6 inh | activity change, negative = inhibition, % at 10 µM | AID 2777 | actives 61% (n = 920) | HEK293 TRPC4/mu-opioid, membrane potential fluorescence;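 active = rise or fall in signal beyond 3 SD of buffer-only wells in both replicate plates, either sign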;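 also: integrated kinetic ratio of fluorescence range over baseline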
HEK293 MPD ctr 2-1: second counter-screen for TRPC6 inhibitors: parental HEK293 cells | shares compounds with TRPC6 inh | actives 31% (n = 920) | signal change vs control, % at 10 µM | parental HEK293 membrane potential dye fluorescence; maximal acetylcholine challenge after compound addition;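 active = membrane potential signal moving either way by over 3 SD of the maximum-effect control, in both duplicate plates, meaning non-specific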
HEK293 MPD ctr-1: counter-screen for TRPC6 inhibitors: effect in parental HEK293 cells. shares compounds with TRPC6 inh. parental HEK293 membrane potential dye fluorescence. membrane potential signal change, % at 10 µM. actives 60% (n = 920);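 active = membrane potential signal shifting up or down by more than 3 SD of buffer-only wells, on both duplicate plates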
HEK293 MPD ctr-2: parental HEK293 nonspecific activity of TRPC6 modulators | membrane potential signal change, % at 10 µM | actives 51% (n = 2,400) | shares compounds with TRPC6 inh | membrane potential dye fluorescence | AID 488924;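 active = membrane potential signal moves up or down beyond 5 SD from buffer-only wells, on both duplicate plates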
HEK293 MPD ctr 2-2: second counter-screen for TRPC6 modulators: effect in parental HEK293 cells; actives 14% (n = 2,400); inhibition, % at 10 µM; membrane potential dye fluorescence; after compound, maximal acetylcholine stimulation; AID 488926; shares compounds with TRPC6 inh;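 active = membrane potential signal drops by more than 5 SD from the mean control signal, in both duplicate plates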
TRPC4 ctr mod: tests whether TRPC6 modulators also affect mouse TRPC4 | shares compounds with TRPC6 inh | HEK293 TRPC4/mu-opioid, membrane potential fluorescence | percent change from control (negative = decrease, positive = increase), % at 10 µM | actives 69% (n = 2,400);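 active = membrane potential signal moved up or down beyond 5 SD of buffer control wells, in both duplicate plates, actives on both sides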
TRPC4/MOR inh 2: second check of whether TRPC6 modulators also affect mouse TRPC4 | AID 488928 | actives 55% (n = 2,400) | HEK293 TRPC4/mu-opioid, membrane potential dye fluorescence; stimulated with maximal-effect DAMGO | shares compounds with TRPC6 inh | inhibition, % at 10 µM;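 active = drop in membrane potential signal beyond 5 SD of the control wells in both duplicate plates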;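 also: TRPC4 counter screen for TRPC6 hits run under conditions tuned for TRPC6 not TRPC4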
TRPC6 block conf: confirmation of mouse TRPC6 inhibitors | shares compounds with TRPC6 inh | HEK293-TRPC6, membrane potential dye, ACh-evoked depolarization | inhibition, % at 10 µM | actives 43% (n = 3,300);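 active = fluorescence ratio falls more than 5 SD below the full-stimulation control mean, in both duplicate runs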;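 also: integrated fluorescence ratio of peak minus minimum over baseline after agonist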
TRPC6 act confirm: mouse TRPC6 activator confirmation. shares compounds with TRPC6 inh. actives 11% (n = 2,800). activation, % at 10 µM. HEK293-TRPC6 membrane potential dye fluorescence, FDSS;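 active = ratio signal rise beyond 5 SD above unstimulated control wells' mean, seen in both duplicate runs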
Numbers stand for hits; n = inactive; x = no result shown. Most compounds without a hit are left out; they make up all but 2.9% or so of the library.

SMILES	TRPC4 inh	Kir21 block	TRPC4 agonist	TRPC4 PAM	TRPC6 inh	TRPC6 activator	HEK293 MPD ctr-2	HEK293 MPD ctr 2-2	TRPC4 ctr mod	TRPC4/MOR inh 2	TRPC6 block conf	TRPC6 act confirm	others
CC1=NN(C(N)=S)C(=O)C1N=Nc1cccc([N+](=O)[O-])c1 (stereo not drawn)	n	n	n	n	-5.3	n	n	n	n	n	n	n
Cc1cc(C)cc(NC(=O)CCc2c(C)nn(-c3ccc(N4CCOCC4)nn3)c2C)c1	n	n	n	n	n	n	x	x	x	x	x	x
Cc1ccccc1C(=O)N/N=C/c1ccc([N+](=O)[O-])s1	n	n	n	n	-6.1	12.5	n	n	13.0%	n	n	n
CC(CCc1ccccc1)NC(=O)CN1C(=O)NC2(CCCCC2)C1=O (stereo not drawn)	n	n	n	n	n	n	x	x	x	x	x	x
CCCCN(C(=O)Cn1nnc2ccccc21)C(C(=O)NCCOC)c1ccc(OC)cc1 (stereo not drawn)	n	n	n	n	n	n	x	x	x	x	x	x
O=C(CSc1nnc(-c2ccncc2)n1Cc1ccco1)OC1CCCCC1	n	n	n	n	n	n	x	x	x	x	x	x
CN(C)C(CNc1ccc(S(C)(=O)=O)cc1[N+](=O)[O-])Cc1ccccc1 (stereo not drawn)	n	n	n	n	-5.1	n	n	n	n	32%	n	n
Cc1cccc(C)c1NC(=O)CNC(=O)C(Cc1ccccc1)NC(=O)c1ccccc1 (stereo not drawn)	n	n	n	n	n	n	x	x	x	x	x	x
O=c1cc(CCl)nc(Cc2c(Cl)cccc2Cl)[nH]1	n	n	n	n	n	n	x	x	x	x	x	x
COc1ccc(OCC(=O)Nc2c3c(nn2-c2ccccc2)CS(=O)(=O)C3)cc1	n	n	n	n	n	n	x	x	x	x	x	x
COC(=O)C(NC(=O)CNS(=O)(=O)c1ccc(Br)cc1)c1ccccc1 (stereo not drawn)	n	n	n	n	n	n	x	x	x	x	x	x
OCC1(CCc2ccccc2)CCN(Cc2c(F)ccc(F)c2F)CC1	n	n	n	n	n	n	x	x	x	x	x	x
O=C1CN(C(=O)/C=C/c2cccc(Cl)c2)c2ccccc2N1	n	n	n	n	-6.74	n	x	x	x	x	n	n	TRPC4 spec 2=n;TRPC4 spec=n;HEK293 MPD ctr 2-1=n;HEK293 MPD ctr-1=n
COc1ccc(N2CCN(CC(O)COc3ccc(C)c(C)c3)CC2)cc1 (stereo not drawn)	n	n	n	n	-6.1	n	n	n	n	48%	n	n
COc1ccc(C)cc1N=Nc1ccc(O)c2ncccc12	n	n	n	n	-5.1	n	-135%	n	-34%	73%	n	n
NCCSc1c(-c2ccccc2)[nH]c2ccccc12	n	n	n	n	-5.28	n	n	n	n	57.0%	52.5%	n
N#Cc1ccc(C(=O)Nc2nnc(-c3cccs3)o2)cc1	n	n	n	n	n	n	x	x	x	x	x	x
CCOC(=O)N1CCC(NC(=O)c2cn(-c3ccc(OC)cc3)c(=O)c3ccccc23)CC1	n	n	n	n	n	n	x	x	x	x	x	x
Cn1c(-c2ccc3c(c2)OCO3)cnc1NCc1ccccc1	n	-6	n	n	-5.8	n	n	n	n	56%	36%	n
NCCSc1c(-c2ccc(F)cc2)[nH]c2ccccc12	n	n	n	n	-6.04	n	n	n	n	83.0%	77.0%	n
COc1ccc(OC)c(NC(=O)CCN2C(=O)c3ccccc3C2=O)c1	n	n	n	n	n	n	x	x	x	x	x	x
Cc1nnc(SCC(=O)c2ccc(Cl)cc2)s1	n	n	n	n	n	n	x	x	x	x	x	x
COCCCn1c(=N)c(C(N)=S)cc2c(=O)n3cccc(C)c3nc21	n	n	n	n	-6.3	n	n	n	n	n	n	n
CN1CCN(c2ccccc2NC(=O)c2ccc(N3CCCC3)c([N+](=O)[O-])c2)CC1	n	n	n	n	-11	n	-108%	n	-30%	82%	58%	n
Cc1ccc(C)c(N2CCN(CCCNC(=O)Cn3cc4c(n3)CCC(C)C4)CC2)c1 (stereo not drawn)	n	-4.73	n	n	n	13.9	93.5%	n	15.5%	61.5%	n	n
NCCSc1c(-c2ccc(Cl)cc2)[nH]c2ccccc12	n	-9.88	129	n	-6.69	n	x	x	x	x	68.6%	n	TRPC4 spec 2=23.0%;TRPC4 spec=-11.7%;HEK293 MPD ctr 2-1=n;HEK293 MPD ctr-1=-323.0%
Cc1cc(OCCCC(=O)Nc2cccc(-n3cnnn3)c2)ccc1Cl	n	n	n	n	n	n	x	x	x	x	x	x
O=C(CSc1nnc(-c2ccco2)n1Cc1ccccc1)c1ccccc1	n	n	n	n	n	n	x	x	x	x	x	x
N#C/C(=C\c1cc(Br)ccc1F)C(=O)NC1CC1	n	n	n	n	n	n	x	x	x	x	x	x
Cc1cc(N2CCCCC2)nc2ccc(NC(=O)c3ccc(Br)o3)cc12	n	n	n	n	-8.8	n	x	x	x	x	51%	n	TRPC4 spec 2=72%;TRPC4 spec=-31%;HEK293 MPD ctr 2-1=n;HEK293 MPD ctr-1=-332%
